Source: ChEMBL document CHEMBL2424583, “Structure-activity relationship and in vitro and in vivo evaluation of the potent cytotoxic anti-microtubule agent N-(4-methoxyphenyl)-N,2,6-trimethyl-6,7-dihydro-5H-cyclopenta[d]pyrimidin-4-aminium chloride and its analogues as antitumor agents” (J Med Chem, 2013)
Activity calls are given as the source filed them. The rule behind the calls is not given here.

Key:
NCI-H322M = experiment: Cytotoxicity against human NCI-H322M cells assessed as growth inhibition after 48 hrs by SRB assay; type: functional
DU-145 = experiment: Cytotoxicity against human DU145 cells assessed as growth inhibition after 48 hrs by SRB assay; type: functional; conditions: DU-145, 48 h
OVCAR-4 = experiment: Cytotoxicity against human OVCAR4 cells assessed as growth inhibition after 48 hrs by SRB assay; type: functional; conditions: OVCAR-4, 48 h
M14 = experiment: Cytotoxicity against human M14 cells assessed as growth inhibition after 48 hrs by SRB assay; type: functional; conditions: M14, 48 h
Hs-578T = experiment: Cytotoxicity against human Hs578T cells assessed as growth inhibition after 48 hrs by SRB assay; type: functional
BT-549 = experiment: Cytotoxicity against human BT549 cells assessed as growth inhibition after 48 hrs by SRB assay; type: functional; conditions: BT-549, 48 h
CCRF-CEM = experiment: Cytotoxicity against human CCRF-CEM cells assessed as growth inhibition after 48 hrs by SRB assay; type: functional
[1] = Cytotoxicity against human NCI-ADR-RES cells assessed as growth inhibition after 48 hrs by SRB assay; type: functional
SF-268 = experiment: Cytotoxicity against human SF268 cells assessed as growth inhibition after 48 hrs by SRB assay; type: functional; conditions: SF-268, 48 h
HCT-15 = experiment: Cytotoxicity against human HCT15 cells assessed as growth inhibition after 48 hrs by SRB assay; type: functional; conditions: HCT-15, 48 h
SF-539 = experiment: Cytotoxicity against human SF539 cells assessed as growth inhibition after 48 hrs by SRB assay; type: functional; conditions: SF-539, 48 h
MDA-MB-468 = experiment: Cytotoxicity against human MDA-MB-468 cells assessed as growth inhibition after 48 hrs by SRB assay; type: functional; conditions: MDA-MB-468, 48 h
NCI-H522 = experiment: Cytotoxicity against human NCI-H522 cells assessed as growth inhibition after 48 hrs by SRB assay; type: functional; conditions: NCI-H522, 48 h
SK-OV-3 = experiment: Cytotoxicity against human SKOV3 cells assessed as growth inhibition after 48 hrs by SRB assay; type: functional; conditions: SK-OV-3, 48 h
COLO 205 = experiment: Cytotoxicity against human COLO205 cells assessed as growth inhibition after 48 hrs by SRB assay; type: functional; conditions: COLO 205, 48 h
786-0 = experiment: Cytotoxicity against human 786-0 cells assessed as growth inhibition after 48 hrs by SRB assay; type: functional; conditions: 786-0, 48 h
K562 = experiment: Cytotoxicity against human K562 cells assessed as growth inhibition after 48 hrs by SRB assay; type: functional; conditions: K562, 48 h
SNB-19 = experiment: Cytotoxicity against human SNB19 cells assessed as growth inhibition after 48 hrs by SRB assay; type: functional; conditions: SNB-19, 48 h
SK-MEL-5 = experiment: Cytotoxicity against human SK-MEL-5 cells assessed as growth inhibition after 48 hrs by SRB assay; type: functional; conditions: SK-MEL-5, 48 h
HCC 2998 = experiment: Cytotoxicity against human HCC2998 cells assessed as growth inhibition after 48 hrs by SRB assay; type: functional; conditions: HCC 2998, 48 h
HL-60(TB) = experiment: Cytotoxicity against human HL-60(TB) cells assessed as growth inhibition after 48 hrs by SRB assay; type: functional; conditions: HL-60, 48 h
UACC-62 = experiment: Cytotoxicity against human UACC62 cells assessed as growth inhibition after 48 hrs by SRB assay; type: functional; conditions: UACC-62, 48 h
Tubulin (Sus scrofa) [2] = molecular target: T1, Tubulin (Sus scrofa) (UniProt P02554+P02550); experiment: Displacement of [3H]-colchicine from pig brain tubulin at 5 uM after 10 mins by scintillation counting analysis relative to control
KM12 = experiment: Cytotoxicity against human KM12 cells assessed as growth inhibition after 48 hrs by SRB assay; type: functional; conditions: KM12, 48 h
TK-10 = experiment: Cytotoxicity against human TK10 cells assessed as growth inhibition after 48 hrs by SRB assay; type: functional; conditions: TK-10, 48 h
MOLT-4 = experiment: Cytotoxicity against human MOLT4 cells assessed as growth inhibition after 48 hrs by SRB assay; type: functional; conditions: MOLT-4, 48 h
HT-29 = experiment: Cytotoxicity against human HT-29 cells assessed as growth inhibition after 48 hrs by SRB assay; type: functional; conditions: HT-29, 48 h
LOX IMVI = experiment: Cytotoxicity against human LOXIMVI cells assessed as growth inhibition after 48 hrs by SRB assay; type: functional
MDA-MB-435 [3] = experiment: Cell cycle arrest in human MDA-MB-435 cells assessed as […] at 25 nM after 24 hrs by FACS flow cytometric analysis; type: functional, cell-based
Procedure, shortened: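 MDA-MB-435 cells plated and allowed to adhere 24 h, then exposed to drug for 24 h. Cells harvested, stained with Krishan's reagent, and DNA content analysed by flow cytometry.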

OVCAR-5 = experiment: Cytotoxicity against human OVCAR5 cells assessed as growth inhibition after 48 hrs by SRB assay; type: functional; conditions: OVCAR-5, 48 h
MDA-MB-231 = experiment: Cytotoxicity against human MDA-MB-231 cells assessed as growth inhibition after 48 hrs by SRB assay; type: functional; conditions: MDA-MB-231, 48 h
Tubulin (Sus scrofa) [4] = molecular target: T1, Tubulin (Sus scrofa); experiment: Displacement of [3H]-colchicine from pig brain tubulin at 1 uM after 10 mins by scintillation counting analysis relative to control
A549 = experiment: Cytotoxicity against human A549 cells assessed as growth inhibition after 48 hrs by SRB assay; type: functional; conditions: A549, 48 h
MDA-MB-435 [5] = experiment: Cytotoxicity against human MDA-MB-435 cells assessed as growth inhibition after 48 hrs by SRB assay; type: functional; conditions: MDA-MB-435, 48 h
ACHN = experiment: Cytotoxicity against human ACHN cells assessed as growth inhibition after 48 hrs by SRB assay; type: functional
HOP-62 = experiment: Cytotoxicity against human HOP62 cells assessed as growth inhibition after 48 hrs by SRB assay; type: functional; conditions: HOP-62, 48 h
OVCAR-8 = experiment: Cytotoxicity against human OVCAR8 cells assessed as growth inhibition after 48 hrs by SRB assay; type: functional; conditions: OVCAR-8, 48 h
MCF7 = experiment: Cytotoxicity against human MCF7 cells assessed as growth inhibition after 48 hrs by SRB assay; type: functional; conditions: MCF7, 48 h
NCI-H226 = experiment: Cytotoxicity against human NCI-H226 cells assessed as growth inhibition after 48 hrs by SRB assay; type: functional; conditions: NCI-H226, 48 h
SF-295 = experiment: Cytotoxicity against human SF295 cells assessed as growth inhibition after 48 hrs by SRB assay; type: functional; conditions: SF-295, 48 h
SNB-75 = experiment: Cytotoxicity against human SNB75 cells assessed as growth inhibition after 48 hrs by SRB assay; type: functional; conditions: SNB-75, 48 h
[6] = Cytotoxicity against human EKVX cells assessed as growth inhibition after 48 hrs by SRB assay; type: functional
SR = experiment: Cytotoxicity against human SR cells assessed as growth inhibition after 48 hrs by SRB assay; type: functional
SN12C = experiment: Cytotoxicity against human SN12C cells assessed as growth inhibition after 48 hrs by SRB assay; type: functional
HCT-116 = experiment: Cytotoxicity against human HCT116 cells assessed as growth inhibition after 48 hrs by SRB assay; type: functional; conditions: HCT-116, 48 h

T1 sequence (P02550 whole entry, looked up): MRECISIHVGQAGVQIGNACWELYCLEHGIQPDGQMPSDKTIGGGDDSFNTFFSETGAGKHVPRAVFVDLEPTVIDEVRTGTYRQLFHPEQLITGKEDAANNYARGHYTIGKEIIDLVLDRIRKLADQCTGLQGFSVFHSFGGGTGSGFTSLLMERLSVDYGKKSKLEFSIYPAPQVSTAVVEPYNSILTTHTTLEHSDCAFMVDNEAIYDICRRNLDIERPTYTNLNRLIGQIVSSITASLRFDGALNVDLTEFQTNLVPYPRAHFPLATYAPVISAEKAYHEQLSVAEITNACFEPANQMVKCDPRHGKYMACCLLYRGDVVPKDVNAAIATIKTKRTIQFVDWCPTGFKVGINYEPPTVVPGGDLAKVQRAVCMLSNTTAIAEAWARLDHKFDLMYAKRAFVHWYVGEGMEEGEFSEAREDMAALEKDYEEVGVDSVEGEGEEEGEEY
T1 sequence (P02554 whole entry, looked up): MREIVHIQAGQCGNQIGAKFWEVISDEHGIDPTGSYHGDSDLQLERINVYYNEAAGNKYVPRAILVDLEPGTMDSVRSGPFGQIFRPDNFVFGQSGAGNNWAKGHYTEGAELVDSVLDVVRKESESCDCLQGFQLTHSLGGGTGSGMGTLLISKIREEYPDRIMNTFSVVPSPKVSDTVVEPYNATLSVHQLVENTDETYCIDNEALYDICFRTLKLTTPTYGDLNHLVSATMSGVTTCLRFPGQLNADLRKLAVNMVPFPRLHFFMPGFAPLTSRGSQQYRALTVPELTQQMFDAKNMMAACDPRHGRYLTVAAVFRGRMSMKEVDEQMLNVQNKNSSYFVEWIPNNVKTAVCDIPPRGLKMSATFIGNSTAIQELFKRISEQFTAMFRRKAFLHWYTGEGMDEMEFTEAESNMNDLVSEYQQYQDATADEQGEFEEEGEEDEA

For `COc1ccc(N(C)c2nc(C)nc3c2CCC3)cc1.Cl`, the GI50 (NCI-H322M) was 48.8 nM, the GI50 (DU-145) was 19.6 nM and the GI50 (OVCAR-4) was 22.9 nM. For the same compound, the GI50 (M14) was less than 10 nM, the GI50 (Hs-578T) was less than 10 nM and the GI50 (BT-549) was 21.8 nM. For the same compound, the GI50 (CCRF-CEM) was less than 10 nM, the GI50 [1] was less than 10 nM and the GI50 (SF-268) was 13.9 nM. It also gave a GI50 (HCT-15) of less than 10 nM, a GI50 (SF-539) of less than 10 nM and a GI50 (MDA-MB-468) of less than 10 nM. For the same compound, the GI50 (NCI-H522) was less than 10 nM, the GI50 (SK-OV-3) was 14.6 nM and the GI50 (COLO 205) was less than 10 nM. For the same compound, the GI50 (786-0) was 17.8 nM, the GI50 (K562) was less than 10 nM and the GI50 (SNB-19) was 17 nM. The GI50 (SK-MEL-5) was less than 10 nM, the GI50 (HCC 2998) was 16.4 nM and the GI50 (HL-60(TB)) was less than 10 nM. It also gave a GI50 (UACC-62) of less than 10 nM, an inhibition (Tubulin (Sus scrofa) [2]) of 92% and a GI50 (KM12) of less than 10 nM. For the same compound, the GI50 (TK-10) was 42.7 nM, the GI50 (MOLT-4) was 27.8 nM and the GI50 (HT-29) was less than 10 nM. For the same compound, the GI50 (LOX IMVI) was 18.4 nM, the Activity (MDA-MB-435 [3]) was “Active” and the GI50 (OVCAR-5) was 36.4 nM. The GI50 (MDA-MB-231) was 25.9 nM, the inhibition (Tubulin (Sus scrofa) [4]) was 70% and the GI50 (A549) was 15 nM. The GI50 (MDA-MB-435 [5]) was less than 10 nM, the GI50 (ACHN) was less than 10 nM and the GI50 (HOP-62) was less than 10 nM. The GI50 (OVCAR-8) was 21.8 nM, the GI50 (MCF7) was less than 10 nM and the GI50 (NCI-H226) was 34.7 nM. For the same compound, the GI50 (SF-295) was less than 10 nM, the GI50 (SNB-75) was less than 10 nM and the GI50 [6] was 34.8 nM. It also gave a GI50 (SR) of less than 10 nM, a GI50 (SN12C) of 33 nM and a GI50 (HCT-116) of less than 10 nM.
`COc1ccc(N(C)c2nc(C)nc3c2CC(C)C3)cc1.Cl` (racemic) gave a GI50 (NCI-H322M) of 59 nM, a GI50 (DU-145) of 21.4 nM and a GI50 (OVCAR-4) of 26.8 nM. It also gave a GI50 (M14) of 10.2 nM, a GI50 (Hs-578T) of less than 10 nM and a GI50 (BT-549) of 21.9 nM. The GI50 (CCRF-CEM) was 16.3 nM, the GI50 [1] was less than 10 nM and the GI50 (SF-268) was 15.2 nM. For the same compound, the GI50 (HCT-15) was less than 10 nM, the GI50 (SF-539) was 11.4 nM and the GI50 (MDA-MB-468) was less than 10 nM. For the same compound, the GI50 (NCI-H522) was less than 10 nM, the GI50 (SK-OV-3) was 27.5 nM and the GI50 (COLO 205) was 18.3 nM. It also gave a GI50 (786-0) of 34.8 nM, a GI50 (K562) of less than 10 nM and a GI50 (SNB-19) of 36.9 nM. The GI50 (SK-MEL-5) was less than 10 nM, the GI50 (HCC 2998) was 24 nM and the GI50 (HL-60(TB)) was less than 10 nM. For the same compound, the GI50 (UACC-62) was less than 10 nM, the inhibition (INH) (Tubulin (Sus scrofa) [2]) was 84% and the GI50 (KM12) was less than 10 nM. The GI50 (TK-10) was 292 nM, the GI50 (MOLT-4) was 31.8 nM and the GI50 (HT-29) was 11.8 nM. The GI50 (LOX IMVI) was 22.7 nM, the Activity (MDA-MB-435 [3]) was “Active” and the GI50 (OVCAR-5) was 38.5 nM. The GI50 (MDA-MB-231) was 24.6 nM, the inhibition (Tubulin (Sus scrofa) [4]) was 60% and the GI50 (A549) was 24.4 nM. The GI50 (MDA-MB-435 [5]) was less than 10 nM, the GI50 (ACHN) was 14.6 nM and the GI50 (HOP-62) was 19.4 nM. It also gave a GI50 (OVCAR-8) of 32.8 nM, a GI50 (MCF7) of less than 10 nM and a GI50 (NCI-H226) of 31.5 nM. For the same compound, the GI50 (SF-295) was less than 10 nM, the GI50 (SNB-75) was less than 10 nM and the GI50 [6] was 19.6 nM. The GI50 (SR) was less than 10 nM, the GI50 (SN12C) was 31.8 nM and the GI50 (HCT-116) was 15.1 nM.
